Experimental data from ChEMBL document CHEMBL1124867, “Synthesis and antiviral activity of monofluoro and difluoro analogues of pyrimidine deoxyribonucleosides against human immunodeficiency virus (HIV-1)” (J Med Chem, 1990).
pIC50: −log10 of the molar value.

Assays:
C8166 [1] = assay: Concentration of compound that inhibits incorporation of radiolabeled amino acids by 50 %; format: functional; conditions: Homo sapiens, read-out: CD50 (the source's name)
Procedure, shortened: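 C8166 cells (2 × 10⁵) exposed to compound at various concentrations for 3 days, washed, then given ¹⁴C protein hydrolysate for a further 24 h. Cells harvested and washed, ¹⁴C incorporation counted by scintillation, radioactivity plotted against concentration; CD50 = concentration inhibiting label incorporation by 50%.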

C8166 [2] = assay: Antiviral activity against HIV-1 (RF strain) in C8166 cells; format: functional, cell-based; conditions: Homo sapiens
Procedure, shortened: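 HIV-1 RF strain in C8166 cells, 3-day incubation with compound at various concentrations (highest tested 100 μM). Virus in culture medium quantified by p24 antigen-capture ELISA (primary antiserum against p24, horseradish peroxidase detection), colour read spectrophotometrically and plotted against concentration; IC50 = concentration reducing virus levels by 50%.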

SMILES | CC50 (C8166 [1]) [µM] | pIC50 (C8166 [2])
Cc1cn([C@@H]2O[C@H](CO)C=C2F)c(=O)[nH]c1=O | > 1000 | 4.00
Nc1ccn([C@@H]2O[C@H](CO)C[C@@H]2F)c(=O)n1 | 500 | 6.15
Nc1ccn([C@@H]2O[C@H](CO)C=C2F)c(=O)n1 | 30 | 5.00
O=c1ccn(C2OC(CO)C=C2F)c(=O)[nH]1 (configuration not stated) |  | < 4.00
Nc1ccn(C2OC(CO)CC2F)c(=O)n1 (configuration not stated) |  | < 4.00
O=c1ccn(C2OC(CO)C(F)C2F)c(=O)[nH]1 (configuration not stated) |  | < 4.00
Nc1nc(=O)n(C2OC(CO)CC2F)cc1F (configuration not stated) |  | < 4.00
O=c1ccn(C2OC(CO)CC2F)c(=O)[nH]1 (configuration not stated) |  | < 4.00
Nc1ccn(C2OC(CO)C(F)C2F)c(=O)n1 (configuration not stated) | > 100 | 5.00
Nc1ccn([C@H]2CC[C@@H](CO)O2)c(=O)n1 [ZALCITABINE] | 1000 | 6.90
Cc1cn([C@H]2C[C@H](N=[N+]=[N-])[C@@H](CO)O2)c(=O)[nH]c1=O [ZIDOVUDINE] | > 1000 | 8.07
